Screening data deposited in PubChem by Johns Hopkins Ion Channel Center.
MrgX1 antagonist: human MrgX1 receptor antagonism, primary screen | Q96LB2 | MRGX1-HEK293 calcium flux, Fluo-4, BAM8-22 antagonism; hits give low values | B-score at 10 µM | actives 1.3% (n = 310,000) | AID 588676;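 active = calcium-response B-score plate-corrected more than 3 library SD below zero, starting fluorescence within 5 deviations, no agonist response on first addition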;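 also: peak minus trough fluorescence over baseline after final BAM8-22 challenge near maximal dose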
Target sequence (Q96LB2 whole entry, looked up): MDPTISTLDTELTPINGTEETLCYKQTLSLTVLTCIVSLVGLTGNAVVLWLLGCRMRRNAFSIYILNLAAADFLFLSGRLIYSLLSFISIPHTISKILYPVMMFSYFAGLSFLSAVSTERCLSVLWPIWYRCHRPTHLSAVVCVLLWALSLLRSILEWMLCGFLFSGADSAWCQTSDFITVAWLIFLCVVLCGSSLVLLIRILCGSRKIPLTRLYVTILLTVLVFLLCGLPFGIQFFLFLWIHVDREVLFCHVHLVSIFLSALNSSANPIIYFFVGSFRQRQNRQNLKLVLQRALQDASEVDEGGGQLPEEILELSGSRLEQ
MrgX1 agonist: activates human MrgX1 receptor signaling. Q96LB2. MrgX1-HEK293 cells, Fluo-4 calcium fluorescence, agonist mode; hits give high values. B-score at 10 µM. actives 0.44% (n = 310,000);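 active = calcium response B-score plate-corrected fluorescence ratio at least 3 library SD, with starting fluorescence B-score inside 5 SD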
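Test system: HEK293 cells stably expressing human MrgX1 receptor; amount: 15,000 cells per well; doses: compound delivered in addition one of three; times: overnight plating before 1 h dye loading; detection: Fluo-4 NW calcium-flux fluorescence, kinetic read; read-out basis: B-scored fluorescence response ratio; controls: positive and negative controls per plate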
RGS4 act: RGS4 potentiation or activation; B-score at 10 µM; AID 463111; HEK293 M3R/inducible RGS4, carbachol calcium flux Fluo4; hits give low values; actives 0.92% (n = 310,000);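 active = B-score of the integrated calcium signal more than 4 SD below the library mean, with starting fluorescence not abnormally high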;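 also: negative B-score means reduced calcium response which marks RGS4 activation or potentiation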
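Assay system: Inducible-RGS4 HEK293 cells carrying M3 receptor | Schedule: Compound preincubation 20 min at room temperature before agonist | Signal: Kinetic calcium fluorescence imaging with Fluo4-AM dye, 2 µM | Read-out basis: B score from integrated fluorescence ratio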
MrgX1 allo act: allosterically activates human MrgX1 receptor signaling. MrgX1-HEK293, Fluo-4 calcium flux, FDSS; hits give high values. B-score at 10 µM. AID 588675. actives 0.63% (n = 310,000);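 active = plate-corrected calcium response at least 3 library SD above typical, normal starting fluorescence, not activating the receptor alone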;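 also: compound read alongside a low EC10 to EC30 dose of BAM8-22 agonist; peak minus trough fluorescence over baseline measured at the second addition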
RGS4 block: inhibitors of human RGS4; AID 463165; actives 0.45% (n = 310,000); HEK293 M3R/RGS4 inducible, Fluo-4 calcium flux; hits give high values; triggered by carbachol at its EC20; P49798; B-score at 10 µM;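 active = B-score, a plate-corrected calcium signal, over three deviations above library mean, with baseline fluorescence within five deviations of library mean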;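 also: RGS4 expression induced by doxycycline in cells with stable M3 receptor; B-score is computed from the integrated fluorescence ratio over baseline after carbachol; higher B-score means a larger calcium signal and so more RGS4 inhibition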
Target sequence (P49798 whole entry, looked up): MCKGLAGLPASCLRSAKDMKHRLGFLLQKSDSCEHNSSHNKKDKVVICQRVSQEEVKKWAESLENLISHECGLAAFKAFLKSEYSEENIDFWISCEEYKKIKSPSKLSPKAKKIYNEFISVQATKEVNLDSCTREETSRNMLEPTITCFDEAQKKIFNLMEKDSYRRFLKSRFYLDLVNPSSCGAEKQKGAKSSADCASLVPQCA
MrgX1 allo conf: reconfirmed allosteric activator of human MrgX1 receptor | shares compounds with MrgX1 allo act | MrgX1-HEK293, Fluo-4 calcium fluorescence, FDSS | activation (ratio percentage), % at 10 µM | actives 13% (n = 1,200);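 active = ratio at least 3 SD above the weak peptide control, stable starting fluorescence, no direct agonism earlier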;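 also: compound followed by low BAM8-22 agonist challenge near EC20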
HEK293 Ca flux: MrgX1 antagonist counter-screen hit in parental HEK293 cells; shares compounds with MrgX1 antagonist; fluorescence ratio F(max-min)/F0 at 10 µM; actives 2% (n = 4,000); Fluo-4 calcium fluorescence, FDSS;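 active = duplicate-averaged calcium fluorescence ratio at least three times the standard deviation of buffer wells, a nonspecific response in parental cells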
HEK293 Ca counter: counter-screen for MrgX1 allosteric activators: effect in parental HEK293 cells. fluorescence ratio F(max-min)/F0 at 10 µM. AID 624114. parental HEK293 calcium flux, Fluo-4 fluorescence ratio; hits give high values. actives 0.4% (n = 4,000). shares compounds with MrgX1 antagonist;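 active = calcium fluorescence ratio, averaged over duplicates, at least 3 SD of the buffer-well ratio, meaning a nonspecific response in receptor-free cells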;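 also: untransfected parental HEK293 lacking MrgX1 used as counterscreen for MrgX1 allosteric activators; fluorescence change taken during the second addition on a kinetic imager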
HEK293 Ca cntr2: counter-screen for MrgX1 activators: effect in parental HEK293 cells | actives 8.7% (n = 4,000) | shares compounds with MrgX1 antagonist | fluorescence ratio F(max-min)/F0 at 10 µM | AID 624115 | Fluo-4 calcium fluorescence (FDSS); hits give high values;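 active = calcium fluorescence ratio at least three times the spread of buffer wells, meaning a non-specific response in parental cells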
* marks the source's active call; other numbers are inactive results; i = inactive; nt = no result shown. The list is not random: actives were taken first. Their share in the collection is about 3.5%.

SMILES | MrgX1 antagonist | MrgX1 agonist | RGS4 act | MrgX1 allo act | RGS4 block | MrgX1 allo conf | HEK293 Ca flux | HEK293 Ca counter | HEK293 Ca cntr2
CC1(C)CC(=O)c2sc(NS(=O)(=O)c3ccc(F)cc3)nc2C1 | i | i | i | 31.3* | i | 6.6%* | i | i | i
C=CCOc1c(CCC)cc(CCC)cc1C(N)=O | i | i | i | 24.2* | i | i | i | i | i
O=C(CSc1ccc(-c2cccs2)nn1)NCCc1ccccc1 | i | i | i | i | i | nt | nt | nt | nt
O=C(COC(=O)c1ccccc1Cc1ccccc1)NC1CCS(=O)(=O)C1 (configuration not stated) | i | i | i | i | i | nt | nt | nt | nt
O=S(=O)(c1cccs1)N1CN(C2CCCCC2)c2nc3ccccc3nc21 | i | i | i | i | i | nt | nt | nt | nt
O=S(=O)(c1ccccc1)N(CC(O)COc1ccccc1)c1ccccc1 (configuration not stated) | i | i | i | 7.75* | i | i | i | i | i
Cc1ccc(-c2nnc(N3CCCCC3)c3ccccc23)cc1 | i | i | i | i | i | nt | nt | nt | nt
Cc1ccccc1NC(=O)c1sc2nc(N3CCOCC3)c3c(c2c1N)CCCC3 | i | i | i | 7.2* | i | i | i | i | i
COc1ccccc1N1CCN(C2=Nc3cccc4cccc2c34)CC1 | i | i | -6.96* | 8.91* | i | i | i | i | i
Cn1c(=O)c2nc(NCc3ccccc3)cnc2n(C)c1=O | i | i | i | i | i | nt | nt | nt | nt
O=C(/C=C/c1ccc(S(=O)(=O)N2CCOCC2)cc1)NC(=S)Nc1ccc(Cl)cc1Cl | i | i | i | i | i | nt | nt | nt | nt
CCCCN(CC)C(=O)Cn1cnc2ccc(S(=O)(=O)N3CCC(C)CC3)cc2c1=O | i | i | i | i | i | nt | nt | nt | nt
CC(=O)Nc1ccc(-c2ccc(NC(C)=O)cc2)cc1 | i | i | i | i | i | nt | nt | nt | nt
COc1ccccc1C1C=C(c2ccc(C)cc2)Nc2nnnn21 (configuration not stated) | i | i | i | i | i | nt | nt | nt | nt
Cc1ccc2nc(SC(C)C(=O)N3CCOCC3)[nH]c2c1 (configuration not stated) | i | i | i | 7.28* | i | i | i | i | i
CC(=O)c1cc2c(cc1NC(=O)CN1CCCCC1C)OCO2 (configuration not stated) | i | i | i | 11.3* | i | i | i | i | i
O=C(Nc1ccccc1F)Nc1cc(S(=O)(=O)N2CCOCC2)ccc1N1CCCC1 | i | i | i | i | i | nt | nt | nt | nt
CC(C)Cc1ccc(C(C)C(=O)Nc2ccccc2O)cc1 (configuration not stated) | i | i | i | 6.96* | i | i | i | i | i
COc1ccc(N2CCOCC2)c(NC(=O)COc2cccc(C)c2C)c1 | i | i | i | 11.6* | i | i | i | i | i
Cc1nc2ccccn2c1C(=O)NNS(=O)(=O)c1ccc(C(C)(C)C)cc1 | i | i | i | i | i | nt | nt | nt | nt
Cc1ccccc1NS(=O)(=O)c1ccc(NC(=O)c2ccco2)cc1 | i | i | i | 10.9* | i | i | i | i | i
O=C(O)CCn1c(SCc2cccc3ccccc23)nc2ccccc21 | i | i | i | i | i | nt | nt | nt | nt
COc1ccc(/C=C2\SC(=S)N(CCCC(=O)Nc3ccccc3C(=O)O)C2=O)cc1OC | i | i | i | 21.9* | i | i | i | i | 52.6*
Cc1cc(C)nc(-n2nc(C)c(Sc3ccc(F)cc3)c2N)n1 | i | i | i | 11.1* | i | i | i | i | i
O=S(=O)(CC(O)COc1ccc(Br)cc1)c1ccccc1 (configuration not stated) | i | i | i | 9.02* | i | i | i | i | i
SMILES | MrgX1 antagonist | MrgX1 agonist | RGS4 act | MrgX1 allo act | RGS4 block | MrgX1 allo conf | HEK293 Ca flux | HEK293 Ca counter | HEK293 Ca cntr2
Cc1ccc(-c2cc(C)nc3ncnn23)cc1 | i | i | i | 8.87* | i | i | i | i | i
CC(=O)Nc1ccc(S(=O)(=O)N2CCCN(c3nc(C)cc(C)c3C#N)CC2)cc1 | i | i | i | i | i | nt | nt | nt | nt
CSCC[C@H](NC(=O)[C@@H]1Cc2ccccc2CN1)C(=O)NC1CCCC1 | i | i | i | 8.5* | i | i | i | i | i
Cc1nc2c(-c3ccc(F)cc3)c(C)nn2c(C)c1CCC(=O)Nc1ccccc1F | i | i | i | i | i | nt | nt | nt | nt
O=C(CCn1c(=O)oc2ccccc21)N1CCN(C(c2ccccc2)c2ccccc2)CC1 | i | i | i | i | i | nt | nt | nt | nt
CC(=O)N1CCN(c2ccccc2NC(=O)COc2cc(C)cc(C)c2)CC1 | i | i | i | i | i | nt | nt | nt | nt
CCOc1nnnc2c1sc1nc(N3CCOCC3)c3c(c12)CCCC3 | i | i | i | i | i | nt | nt | nt | nt
c1ccc(-c2noc(-c3cccc4ccccc34)n2)nc1 | i | i | i | 8.41* | i | i | 0.534* | i | i
O=C(COC(=O)C12CC3CC(CC(C3)C1)C2)Nc1ccccc1F | i | i | i | 13* | i | i | i | i | i
CCc1nc(N2CCN(S(C)(=O)=O)CC2)c2c3c(sc2n1)CCCC3 | i | i | i | 7.3* | i | i | i | i | i
Cc1ccc(S(=O)(=O)N2CCOCC2)cc1C(=O)NC1CCSc2ccccc21 (configuration not stated) | i | i | i | i | i | nt | nt | nt | nt
Cc1ccccc1-n1ncc2c1CC(C)(C)CC2NC(=O)C1=CC(=O)CC(C)(C)O1 (configuration not stated) | i | i | i | i | i | nt | nt | nt | nt
Nc1nc(C23CC4CCC(CC(C4)C2)C3)cs1 | i | i | i | 7.08* | i | i | i | i | i
CC(=O)Nc1ccc(/C=C2\Sc3ccccc3C2=O)cc1 | i | i | i | i | i | nt | nt | nt | nt
COc1cc(/C=C2/C(=N)N3N=C(CC(=O)N4CCOCC4)SC3=NC2=O)ccc1OCc1ccccc1 | i | i | i | 19.4* | i | 12.1%* | i | i | i
